Our source for the IC50 and Activity values is ChEMBL document CHEMBL1143856, “Iromycins from Streptomyces sp. and from synthesis: new inhibitors of the mitochondrial electron transport chain” (Bioorg Med Chem, 2008).

Series [1] deals with Mitochondrial complex I; NADH oxidoreductase (Bos taurus, UniProt P25708+P52505). Description: Inhibition of NADH-ubiquinone oxidoreductase assessed as NADH oxidase activity in bovine heart submitochondrial particles. The series is classed as protein-complex assay. The gist of the method:
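Bovine heart mitochondria isolated by differential centrifugation and sonicated to submitochondrial particles. Assay buffer was 75 mM air-saturated Na/K phosphate, pH 7.4, with 1 mM EDTA and 1 mM MgCl2, and 42–219 µg/mL protein, at 30 °C. Inhibitors were added in methanol (≤2% v/v) with 4 min preincubation. Reaction started with 0.16 mM NADH; A340 decrease followed over 4 min. Means of 2–4 independent experiments.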

Series [2] can be described thus: Cytotoxicity against human HM02 cells. The format is functional, cell-based. The gist of the method:
(§1)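 Human gastric adenocarcinoma HM02, hepatocellular carcinoma HepG2 and breast adenocarcinoma MCF7 lines tested following NCI directives. Cytotoxicity expressed as IC50.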

A further series deals with Mus musculus. In words: Toxicity in mouse at 100 mg/kg, ip. The format is organism-based. Details: dose 100 mg/kg, route intraperitoneal. The following applies: in vivo.
The next series deals with HepG2. Description: Cytotoxicity against human HepG2 cells. The format is functional, cell-based. In outline:
as §1

The next series has as its system MCF7. Description: Cytotoxicity against human MCF7 cells. The format is functional, cell-based. In outline: as §1
In a further series the test system is L929. In words: Cytotoxicity against mouse L929 fibroblasts. The series is classed as cell-based.

Molecules are shown by their SMILES.

Mitochondrial complex I; NADH oxidoreductase, sequence (P25708 21-464 limits assumed, other chains not shown): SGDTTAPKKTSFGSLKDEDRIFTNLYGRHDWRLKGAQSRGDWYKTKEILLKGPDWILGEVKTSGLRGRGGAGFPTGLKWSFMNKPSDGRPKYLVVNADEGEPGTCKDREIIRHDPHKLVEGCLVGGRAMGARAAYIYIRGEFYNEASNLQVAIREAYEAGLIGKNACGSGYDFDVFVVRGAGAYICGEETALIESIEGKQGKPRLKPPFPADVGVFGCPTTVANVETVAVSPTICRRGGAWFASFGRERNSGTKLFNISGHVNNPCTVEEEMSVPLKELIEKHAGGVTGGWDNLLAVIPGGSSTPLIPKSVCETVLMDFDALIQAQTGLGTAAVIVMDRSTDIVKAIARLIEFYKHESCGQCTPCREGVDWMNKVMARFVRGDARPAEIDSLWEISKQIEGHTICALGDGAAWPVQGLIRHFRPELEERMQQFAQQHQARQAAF

On to `CCCc1c(C/C=C(\C)C/C=C/C(C)C)[nH]c(=O)c(C)c1OC(C)=O` [IROMYCIN AA], for which, in series [1], the IC50 is more than 23.4 µM.

Take `CCCc1c(CCC(C)CCCC(C)C)[nH]c(=O)c(C)c1O` (centres undefined) [IROMYCIN AH]: the IC50 in series [1] came out at 2.21 µM.

For the compound `CCCc1c(C/C=C(\C)C/C=C/C(C)C)[nH]c(=O)c(C)c1OC` [IROMYCIN AM], the IC50 in series [1] stood at 2.8 µM.

Consider `CCCc1c(C/C=C(\C)C/C=C/C(C)C)oc(=O)c(C)c1O` [IROMYCIN AO], for which the concentration for half-maximal inhibition (IC50) in series [1] was more than 26.6 µM.

Turning to `CCCc1c(C/C=C(\C)C/C=C/C(C)C)[nH]c(=O)c(C)c1O` [IROMYCIN A], the IC50 was more than 30 µM in series [2]; more than 30 µM in the series on HepG2; 0.461 µM in series [1]; more than 30 µM in the series on MCF7; 66 µM with L929. For the same compound, in the series on Mus musculus, the Activity entry is “Non-toxic”.

For `CCCc1c(C/C=C(\C)C/C=C/C(C)(C)O)[nH]c(=O)c(C)c1OC(C)=O` [IROMYCIN BA], the 50% inhibitory concentration (IC50) in series [1] is more than 22.4 µM.

Take `CCCc1c(C/C=C(\C)C/C=C/C(C)(C)O)[nH]c(=O)c(C)c1OC` [IROMYCIN BM]: in series [1], the IC50 is more than 24.3 µM.

`CCCc1c(C/C=C(\C)C/C=C/C(C)(C)O)[nH]c(=O)c(C)c1O` [IROMYCIN B]: the IC50 was more than 30 µM in series [2]; more than 30 µM in the series on HepG2; 17.8 µM in series [1]; more than 30 µM in the series with MCF7; 66 µM with L929.

On to `CC/C=C/C/C(C)=C/Cc1[nH]c(=O)c(C)c(O)c1CCC` [IROMYCIN C], for which, in series [1], the IC50 was found to be 3.52 µM.

Consider `CCCc1c(C/C=C(\C)C/C=C/C(C)O)[nH]c(=O)c(C)c1O` (centres undefined) [IROMYCIN D], for which, in series [1], the IC50 was more than 26.5 µM.

In the case of `CCCC1(O)C(C/C=C(\C)C/C=C/C(C)C)=NC(=O)C(C)=C1O` (centres undefined) [IROMYCIN E], in series [1], the IC50 was more than 25.3 µM.

Take `CCCC1=C(C/C=C(\C)C/C=C/C(C)C)N=C(O)C(C)(O)C1=O` (centres undefined) [IROMYCIN F]: in series [1], the half-maximal inhibitory concentration (IC50) was more than 25.3 µM.

In the case of `CCCCC/C(C)=C/Cc1oc(=O)c(C)c(O)c1CCC` [IROMYCIN MO], the IC50 in series [1] turned out to be 8.55 µM.

Consider `CCCCC/C(C)=C/Cc1[nH]c(=O)c(C)c(O)c1CCC` [IROMYCIN M], for which the values for the IC50 (in series [1]; in the series on L929) were 1.01 µM and 66 µM, respectively.

As for `CCCc1c(C/C=C(\C)C/C=C/C(C)(C)C)oc(=O)c(C)c1O` [IROMYCIN SO], in series [1], the IC50 is 15.1 µM.

On to `CCCc1c(C/C=C(\C)C/C=C/C(C)(C)C)[nH]c(=O)c(C)c1O` [IROMYCIN S], for which the values for the IC50 (in series [1]; in the series with L929) were 0.183 µM and 10 µM, respectively.

As for `C/C=C(\C)[C@H](O)[C@H](C)/C=C(C)/C=C/C/C(C)=C/Cc1nc(OC)c(OC)c(O)c1C` [PIERICIDIN A], the results for the IC50 (in series [1]; with L929) were 0.005 µM and 0.00043 µM, respectively.
